Measured values from ChEMBL document CHEMBL5724801, “EUbOPEN Chemogenomics Library - Multiplex” (2024).
“And” between values parts separate entries of the source, which are not always exact repeats. Equal entries are not always repeated.

Test system: Fibroblast
Assay: Multiplex assay against human fibroblast
Assay type: toxicity, cell-based
Method in brief: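 Cells stained live at seeding with Hoechst33342, BioTracker Green Microtubule Cytoskeleton Dye, MitoTracker Red and Annexin V Alexa Fluor 680 were imaged on a CQ1 microscope at 37°C and 5% CO2 after compound addition. Their classification by CellPathfinder machine-learning gating ran from Hoechst high-intensity objects versus normal cells, to healthy, pyknosed or fragmented nuclei among normal cells, to mitotic or apoptotic among pyknosed cells. Tubulin, mitochondrial-mass and membrane-permeability phenotypes are per cents of healthy-nucleus cells.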

[1] = 12 h, 1 µM, compound concentration 1 uM
[2] = 12 h, 10 µM, compound concentration 10 uM
[3] = 24 h, 1 µM, compound concentration 1 uM
[4] = 24 h, 10 µM, compound concentration 10 uM
[5] = 48 h, 1 µM, compound concentration 1 uM
[6] = 48 h, 10 µM, compound concentration 10 uM

## Cc1cc(=O)n(C)c2cc(N3C(=O)CC[C@H](NS(=O)(=O)CC(C)C)[C@H]3c3ccc(Cl)cc3)ccc12
[1]
  Population Apoptotic (%): 31% and 38%
  Population Fragmented Nuclei (%): 16% and 20%
  Population Healthy Nuclei (%): 56% and 38%
  Population Hoechst High Intensity Objects (%): 2% and 10%
  Population Membrane Permeable-Phenotype (%): 0% and 8%
  Population Mitochondria Different-Phenotype (%): 4%
  Population Mitotic Cells (%): 68% and 62%
  Population Normal (%): 97% and 89%
  Population Pyknosed Nuclei (%): 26% and 40%
  Population Tubulin-Different-Phenotype (%): 34% and 61%
  Total Cell Count: 135 and 137
[2]
  Population Apoptotic (%): 41% and 18%
  Population Fragmented Nuclei (%): 11% and 26%
  Population Healthy Nuclei (%): 40% and 31%
  Population Hoechst High Intensity Objects (%): 3% and 11%
  Population Membrane Permeable-Phenotype (%): 1% and 8%
  Population Mitochondria Different-Phenotype (%): 8%
  Population Mitotic Cells (%): 58% and 82%
  Population Normal (%): 96% and 88%
  Population Pyknosed Nuclei (%): 48% and 42%
  Population Tubulin-Different-Phenotype (%): 86% and 94%
  Total Cell Count: 149 and 133
[3]
  Population Apoptotic (%): 34% and 50%
  Population Fragmented Nuclei (%): 18% and 26%
  Population Healthy Nuclei (%): 62% and 44%
  Population Hoechst High Intensity Objects (%): 2% and 10%
  Population Mitochondria Different-Phenotype (%): 4% and 5%
  Population Mitotic Cells (%): 65% and 50%
  Population Normal (%): 97% and 89%
  Population Pyknosed Nuclei (%): 18% and 29%
  Population Tubulin-Different-Phenotype (%): 24% and 70%
  Total Cell Count: 140 and 128
[4]
  Population Apoptotic (%): 43% and 42%
  Population Fragmented Nuclei (%): 14% and 28%
  Population Healthy Nuclei (%): 46% and 26%
  Population Hoechst High Intensity Objects (%): 10% and 8%
  Population Membrane Permeable-Phenotype (%): 0% and 17%
  Population Mitochondria Different-Phenotype (%): 19% and 8%
  Population Mitotic Cells (%): 56% and 57%
  Population Normal (%): 90% and 91%
  Population Pyknosed Nuclei (%): 39% and 45%
  Population Tubulin-Different-Phenotype (%): 88% and 85%
  Total Cell Count: 150 and 143
[5]
  Population Apoptotic (%): 48% and 46%
  Population Fragmented Nuclei (%): 27% and 35%
  Population Healthy Nuclei (%): 54%
  Population Hoechst High Intensity Objects (%): 2% and 7%
  Population Membrane Permeable-Phenotype (%): 1% and 8%
  Population Mitochondria Different-Phenotype (%): 2% and 8%
  Population Mitotic Cells (%): 52% and 53%
  Population Normal (%): 97% and 92%
  Population Pyknosed Nuclei (%): 18% and 9%
  Population Tubulin-Different-Phenotype (%): 27% and 73%
  Total Cell Count: 141 and 142
[6]
  Population Apoptotic (%): 61% and 54%
  Population Fragmented Nuclei (%): 23% and 34%
  Population Healthy Nuclei (%): 38% and 37%
  Population Hoechst High Intensity Objects (%): 15% and 10%
  Population Membrane Permeable-Phenotype (%): 0% and 25%
  Population Mitochondria Different-Phenotype (%): 24% and 8%
  Population Mitotic Cells (%): 38% and 45%
  Population Normal (%): 84% and 89%
  Population Pyknosed Nuclei (%): 37% and 27%
  Population Tubulin-Different-Phenotype (%): 92% and 87%
  Total Cell Count: 153 and 141

## COC(c1ccccc1)(c1ccccc1)[C@H](Oc1nc(C)cc(C)n1)C(=O)O [AMBRISENTAN]
[1]
  Population Apoptotic (%): 68% and 30%
  Population Fragmented Nuclei (%): 13% and 18%
  Population Healthy Nuclei (%): 66% and 56%
  Population Hoechst High Intensity Objects (%): 1% and 4%
  Population Membrane Permeable-Phenotype (%): 0% and 1%
  Population Mitochondria Different-Phenotype (%): 4% and 6%
  Population Mitotic Cells (%): 31% and 69%
  Population Normal (%): 98% and 95%
  Population Pyknosed Nuclei (%): 19% and 25%
  Population Tubulin-Different-Phenotype (%): 29% and 37%
  Total Cell Count: 97 and 163
[2]
  Population Apoptotic (%): 56% and 33%
  Population Healthy Nuclei (%): 70% and 25%
  Population Hoechst High Intensity Objects (%): 5% and 4%
  Population Membrane Permeable-Phenotype (%): 0% and 5%
  Population Mitochondria Different-Phenotype (%): 11% and 0%
  Population Mitotic Cells (%): 43% and 66%
  Population Normal (%): 94% and 95%
  Population Pyknosed Nuclei (%): 21% and 34%
  Population Tubulin-Different-Phenotype (%): 25% and 35%
  Total Cell Count: 145 and 82
[3]
  Population Apoptotic (%): 62% and 34%
  Population Fragmented Nuclei (%): 15% and 14%
  Population Healthy Nuclei (%): 67% and 62%
  Population Hoechst High Intensity Objects (%): 2% and 5%
  Population Membrane Permeable-Phenotype (%): 0% and 3%
  Population Mitochondria Different-Phenotype (%): 4% and 3%
  Population Mitotic Cells (%): 37% and 65%
  Population Normal (%): 97% and 94%
  Population Pyknosed Nuclei (%): 17% and 23%
  Population Tubulin-Different-Phenotype (%): 38%
  Total Cell Count: 95 and 158
[4]
  Population Apoptotic (%): 69% and 27%
  Population Healthy Nuclei (%): 68% and 27%
  Population Hoechst High Intensity Objects (%): 7% and 5%
  Population Membrane Permeable-Phenotype (%): 0% and 5%
  Population Mitochondria Different-Phenotype (%): 11% and 10%
  Population Mitotic Cells (%): 30% and 72%
  Population Normal (%): 92% and 94%
  Population Pyknosed Nuclei (%): 18% and 26%
  Population Tubulin-Different-Phenotype (%): 29% and 36%
  Total Cell Count: 149 and 73
[5]
  Population Apoptotic (%): 60% and 61%
  Population Fragmented Nuclei (%): 19% and 24%
  Population Healthy Nuclei (%): 64% and 54%
  Population Hoechst High Intensity Objects (%): 4% and 0%
  Population Membrane Permeable-Phenotype (%): 1% and 4%
  Population Mitochondria Different-Phenotype (%): 5% and 10%
  Population Mitotic Cells (%): 40% and 38%
  Population Normal (%): 95% and 99%
  Population Pyknosed Nuclei (%): 16% and 20%
  Population Tubulin-Different-Phenotype (%): 28% and 42%
  Total Cell Count: 93 and 154
[6]
  Population Apoptotic (%): 61% and 71%
  Population Healthy Nuclei (%): 71% and 31%
  Population Hoechst High Intensity Objects (%): 7% and 3%
  Population Membrane Permeable-Phenotype (%): 1% and 0%
  Population Mitochondria Different-Phenotype (%): 10% and 0%
  Population Mitotic Cells (%): 38% and 28%
  Population Normal (%): 92% and 96%
  Population Pyknosed Nuclei (%): 13% and 18%
  Population Tubulin-Different-Phenotype (%): 34% and 62%
  Total Cell Count: 145 and 79

## Cc1ccccc1C(=O)Nc1ccc(C(=O)N2CCCC(N(C)C)c3ccccc32)cc1.Cl (stereo not drawn)
[1]
  Population Apoptotic (%): 52% and 36%
  Population Fragmented Nuclei (%): 16% and 22%
  Population Healthy Nuclei (%): 71% and 55%
  Population Hoechst High Intensity Objects (%): 0% and 1%
  Population Membrane Permeable-Phenotype (%): 0% and 10%
  Population Mitochondria Different-Phenotype (%): 5% and 3%
  Population Mitotic Cells (%): 47% and 63%
  Population Normal (%): 100% and 98%
  Population Pyknosed Nuclei (%): 12% and 21%
  Population Tubulin-Different-Phenotype (%): 31% and 45%
  Total Cell Count: 167 and 155
[2]
  Population Apoptotic (%): 58% and 45%
  Population Fragmented Nuclei (%): 26% and 29%
  Population Healthy Nuclei (%): 50% and 47%
  Population Hoechst High Intensity Objects (%): 1% and 4%
  Population Membrane Permeable-Phenotype (%): 1% and 4%
  Population Mitochondria Different-Phenotype (%): 12%
  Population Mitotic Cells (%): 41% and 54%
  Population Normal (%): 98% and 95%
  Population Pyknosed Nuclei (%): 22% and 23%
  Population Tubulin-Different-Phenotype (%): 70% and 61%
  Total Cell Count: 108 and 109
[3]
  Population Apoptotic (%): 38% and 43%
  Population Fragmented Nuclei (%): 15% and 28%
  Population Healthy Nuclei (%): 76% and 49%
  Population Hoechst High Intensity Objects (%): 1% and 5%
  Population Membrane Permeable-Phenotype (%): 0% and 8%
  Population Mitochondria Different-Phenotype (%): 8% and 2%
  Population Mitotic Cells (%): 61% and 56%
  Population Normal (%): 98% and 94%
  Population Pyknosed Nuclei (%): 8% and 21%
  Population Tubulin-Different-Phenotype (%): 30% and 50%
  Total Cell Count: 160 and 157
[4]
  Population Apoptotic (%): 58% and 57%
  Population Fragmented Nuclei (%): 30% and 37%
  Population Healthy Nuclei (%): 58% and 42%
  Population Hoechst High Intensity Objects (%): 1% and 4%
  Population Membrane Permeable-Phenotype (%): 0% and 9%
  Population Mitochondria Different-Phenotype (%): 12% and 11%
  Population Mitotic Cells (%): 41% and 42%
  Population Normal (%): 98% and 95%
  Population Pyknosed Nuclei (%): 11% and 20%
  Population Tubulin-Different-Phenotype (%): 68% and 72%
  Total Cell Count: 111 and 107
[5]
  Population Apoptotic (%): 33% and 53%
  Population Fragmented Nuclei (%): 13% and 32%
  Population Healthy Nuclei (%): 79% and 50%
  Population Hoechst High Intensity Objects (%): 3%
  Population Membrane Permeable-Phenotype (%): 0% and 8%
  Population Mitochondria Different-Phenotype (%): 4% and 5%
  Population Mitotic Cells (%): 66% and 46%
  Population Normal (%): 96%
  Population Pyknosed Nuclei (%): 7% and 17%
  Population Tubulin-Different-Phenotype (%): 28% and 54%
  Total Cell Count: 158 and 155
[6]
  Population Apoptotic (%): 91% and 73%
  Population Fragmented Nuclei (%): 24% and 43%
  Population Healthy Nuclei (%): 60% and 43%
  Population Hoechst High Intensity Objects (%): 7% and 3%
  Population Membrane Permeable-Phenotype (%): 0% and 8%
  Population Mitochondria Different-Phenotype (%): 12% and 14%
  Population Normal (%): 92% and 96%
  Population Pyknosed Nuclei (%): 14% and 13%
  Population Tubulin-Different-Phenotype (%): 51% and 70%
  Total Cell Count: 88 and 113
